In brackets after ≈: the same amount, converted by molar mass.
How the values were obtained:
[1] = Cytotoxicity against primary HUVEC measured after 48 hrs by MTT assay; format: toxicity, cell-based; conditions: human
[2] = Cytotoxicity against human THP1 cells measured after 48 hrs by MTT assay; format: toxicity, cell-based, THP-1
Procedure, shortened: (§1)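 MTT assay with 48 h compound exposure. THP-1 macrophages made by 24 h PMA treatment. Each concentration tested in triplicate in one experiment. % cytotoxicity = (control−test)/(control−blank)×100, with control = cells + DMSO and blank = medium without cells. IC50 from % survival versus concentration plots.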

[3] = Cytotoxicity against […]-differentiated human THP1 cells measured after 48 hrs by MTT assay; format: toxicity, cell-based, THP-1; procedure, shortened: as §1
[4] = Cytotoxicity against human A549 cells measured after 48 hrs by MTT assay; format: toxicity, cell-based
[5] = Cytotoxicity against human PANC1 cells measured after 48 hrs by MTT assay; format: toxicity, cell-based, PANC-1
[6] = Cytotoxicity against human HeLa cells measured after 48 hrs by MTT assay; format: toxicity, cell-based
[7] = Antifungal activity against Fusarium oxysporum NCIM 1332 by standard agar method; format: functional
Procedure, shortened: (§2)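 MICs determined by standard agar method; DMSO as solvent control.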

Staphylococcus aureus [8] = test: Growth inhibition of Staphylococcus aureus NCIM 2010 at 30 ug/ml measured after 12 hrs relative to control; format: functional; conditions: NCIM 2010, 12 h, read-out: GI
Procedure, shortened: (§3)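 Bacteria grown in LB at 37 °C and 180 rpm to OD 1. Compounds added to wells, then 0.1% inoculum of 1 OD culture (620 nm). Growth read as OD at 620 nm after 8 h for gram-negative and after 12 h for gram-positive strains.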

Bacillus subtilis [9] = test: Growth inhibition of Bacillus subtilis NCIM 2079 at 30 ug/ml measured after 12 hrs relative to control; format: functional; conditions: NCIM 2079, 12 h, read-out: GI; procedure, shortened: as §3
Staphylococcus aureus [10] = test: Growth inhibition of Staphylococcus aureus NCIM 2010 at 10 ug/ml measured after 12 hrs relative to control; format: functional; conditions: NCIM 2010, 12 h, read-out: GI; procedure, shortened: as §3
Staphylococcus aureus [11] = test: Growth inhibition of Staphylococcus aureus NCIM 2010 at 3 ug/ml measured after 12 hrs relative to control; format: functional; conditions: NCIM 2010, 12 h, read-out: GI; procedure, shortened: as §3
Bacillus subtilis [12] = test: Growth inhibition of Bacillus subtilis NCIM 2079 at 10 ug/ml measured after 12 hrs relative to control; format: functional; conditions: NCIM 2079, 12 h, read-out: GI; procedure, shortened: as §3
Bacillus subtilis [13] = test: Growth inhibition of Bacillus subtilis NCIM 2079 at 3 ug/ml measured after 12 hrs relative to control; format: functional; conditions: NCIM 2079, 12 h, read-out: GI; procedure, shortened: as §3
Escherichia coli [14] = test: Growth inhibition of Escherichia coli NCIM 2688 at 30 ug/ml measured after 8 hrs relative to control; format: functional; conditions: NCIM 2688, 8 h, read-out: GI; procedure, shortened: as §3
Escherichia coli [15] = test: Growth inhibition of Escherichia coli NCIM 2688 at 10 ug/ml measured after 8 hrs relative to control; format: functional; conditions: NCIM 2688, 8 h, read-out: GI; procedure, shortened: as §3
Escherichia coli [16] = test: Growth inhibition of Escherichia coli NCIM 2688 at 3 ug/ml measured after 8 hrs relative to control; format: functional; conditions: NCIM 2688, 8 h, read-out: GI; procedure, shortened: as §3
Pseudomonas fluorescens [17] = test: Growth inhibition of Pseudomonas fluorescens NCIM 2036 at 30 ug/ml measured after 8 hrs relative to control; format: functional; conditions: NCIM 2036, 8 h, read-out: GI; procedure, shortened: as §3
Pseudomonas fluorescens [18] = test: Growth inhibition of Pseudomonas fluorescens NCIM 2036 at 10 ug/ml measured after 8 hrs relative to control; format: functional; conditions: NCIM 2036, 8 h, read-out: GI; procedure, shortened: as §3
Pseudomonas fluorescens [19] = test: Growth inhibition of Pseudomonas fluorescens NCIM 2036 at 3 ug/ml measured after 8 hrs relative to control; format: functional; conditions: NCIM 2036, 8 h, read-out: GI; procedure, shortened: as §3
Escherichia coli [20] = test: Antibacterial activity against Escherichia coli NCIM 2688 measured after 8 hrs; format: functional; conditions: NCIM 2688, 8 h; procedure, shortened: as §3
Pseudomonas fluorescens [21] = test: Antibacterial activity against Pseudomonas fluorescens NCIM 2036 measured after 8 hrs; format: functional; conditions: NCIM 2036, 8 h; procedure, shortened: as §3
Staphylococcus aureus [22] = test: Antibacterial activity against of Staphylococcus aureus NCIM 2010 measured after 12 hrs; format: functional; conditions: NCIM 2010, 12 h; procedure, shortened: as §3
Bacillus subtilis [23] = test: Antibacterial activity against Bacillus subtilis NCIM 2079 measured after 12 hrs; format: functional; conditions: NCIM 2079, 12 h; procedure, shortened: as §3
[24] = system: Mycobacterium tuberculosis; test: Growth inhibition of Mycobacterium bovis BCG ATCC 35743 at dormant stage at 30 ug/ml measured after 12 days by nitrate reductase dye based two fold dilution method relative to control; format: functional; conditions: BCG str. ATCC 35743, 288 h, read-out: GI
Procedure, shortened: (§4)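 M. bovis BCG was grown in Dubos medium and assayed in Mycobacterium pheli minimal medium (pH 6.6), with compounds from DMSO stocks. Incubation lasted 8 days for active and 12 days for dormant cultures. Viability was read by nitrate reductase at 540 nm against cell-free blanks, with vehicle set as 100% growth. Primary screen was at 30, 10 and 3 µg/ml, in triplicate, mean ± SD. MIC was taken from dose-response curves.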

[25] = system: Mycobacterium tuberculosis; test: Growth inhibition of Mycobacterium bovis BCG ATCC 35743 at dormant stage at 10 ug/ml measured after 12 days by nitrate reductase dye based two fold dilution method relative to control; format: functional; conditions: BCG str. ATCC 35743, 288 h, read-out: GI; procedure, shortened: as §4
[26] = system: Mycobacterium tuberculosis; test: Growth inhibition of Mycobacterium bovis BCG ATCC 35743 at dormant stage at 3 ug/ml measured after 12 days by nitrate reductase dye based two fold dilution method relative to control; format: functional; conditions: BCG str. ATCC 35743, 288 h, read-out: GI; procedure, shortened: as §4
[27] = system: Mycobacterium tuberculosis; test: Growth inhibition of Mycobacterium bovis BCG ATCC 35743 at active stage measured after 8 days by nitrate reductase dye based two fold dilution method; format: functional; conditions: BCG str. ATCC 35743, 192 h; procedure, shortened: as §4
[28] = system: Mycobacterium tuberculosis; test: Growth inhibition of Mycobacterium tuberculosis H37Ra ATCC 25177 at dormant stage measured after 12 days by XTT dye based two fold dilution method; format: functional; conditions: H37Ra ATCC 25177, 288 h
Procedure, shortened: (§5)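 MTB H37Ra was grown in Dubos medium, then exposed in Mycobacterium pheli minimal medium (pH 6.6) to compounds dissolved in DMSO. The assay ended on day 8 (active) or day 12 (dormant). Viable cells were measured by XTT reduction menadione assay at 470 nm, blank-corrected, relative to vehicle control. Triplicates were expressed as mean ± SD. MIC came from dose-response curves.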

[29] = system: Mycobacterium tuberculosis; test: Growth inhibition of Mycobacterium bovis BCG ATCC 35743 at dormant stage measured after 12 days by nitrate reductase dye based two fold dilution method; format: functional; conditions: BCG str. ATCC 35743, 288 h; procedure, shortened: as §4
[30] = system: Mycobacterium tuberculosis; test: Growth inhibition of Mycobacterium tuberculosis H37Ra ATCC 25177 at active stage measured after 8 days by XTT dye based two fold dilution method; format: functional; conditions: H37Ra ATCC 25177, 192 h; procedure, shortened: as §5
Candida albicans = test: Antifungal activity against Candida albicans NCIM 3471 by standard agar method; format: functional; procedure, shortened: as §2
Aspergillus flavus = test: Antifungal activity against Aspergillus flavus NCIM 539 by standard agar method; format: functional; procedure, shortened: as §2
Aspergillus niger = test: Antifungal activity against Aspergillus niger NCIM 1196 by standard agar method; format: functional; procedure, shortened: as §2
[31] = Antifungal activity against Cryptococcus neoformans NCIM 576 by standard agar method; format: functional; procedure, shortened: as §2
[32] = Selectivity index, ratio of GI50 for HUVEC to MIC for Mycobacterium tuberculosis H37Ra ATCC 25177 at dormant stage
[33] = Selectivity index, ratio of GI50 for HUVEC to MIC for Mycobacterium bovis BCG ATCC 35743 at dormant stage; conditions: pooled result: one value given for 6 cell lines, strains, targets or settings
Procedure, shortened: (§6)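 SI is the cell-line GI50 divided by the dormant-stage mycobacterial MIC. […] THP-1 macrophages were PMA-differentiated for 24 h.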

[34] = Selectivity index, ratio of GI50 for human THP1 cells to MIC for Mycobacterium tuberculosis H37Ra ATCC 25177 at dormant stage; format: toxicity, cell-based, THP-1; conditions: read-out: Selectivity Index; procedure, shortened: as §6
[35] = Selectivity index, ratio of GI50 for […]-differentiated human THP1 cells to MIC for Mycobacterium tuberculosis H37Ra ATCC 25177 at dormant stage; format: toxicity, cell-based, THP-1; conditions: read-out: Selectivity Index; procedure, shortened: as §6
[36] = Selectivity index, ratio of GI50 for human A549 cells to MIC for Mycobacterium tuberculosis H37Ra ATCC 25177 at dormant stage; format: toxicity, cell-based; conditions: read-out: Selectivity Index; procedure, shortened: as §6
[37] = Selectivity index, ratio of GI50 for human PANC1 cells to MIC for Mycobacterium tuberculosis H37Ra ATCC 25177 at dormant stage; format: toxicity, cell-based, PANC-1; conditions: read-out: Selectivity Index; procedure, shortened: as §6
[38] = Selectivity index, ratio of GI50 for human HeLa cells to MIC for Mycobacterium tuberculosis H37Ra ATCC 25177 at dormant stage; format: toxicity, cell-based; conditions: read-out: Selectivity Index; procedure, shortened: as §6

SMILES: CC(=O)O[C@H]1C(=O)[C@@]2(C)[C@H]([C@H](OC(=O)c3ccccc3)[C@]3(O)C[C@H](OC(=O)[C@H](O)[C@@H](NC(=O)c4ccccc4)c4ccccc4)C(C)=C1C3(C)C)[C@]1(OC(C)=O)CO[C@@H]1C[C@@H]2O [PACLITAXEL]
- GI50 at 48 h [1]: > 10 µg/mL
- GI50 at 48 h [2]: 5.7 µg/mL (≈ 6.68 µM)
- GI50 at 48 h [3]: > 100 µg/mL
- GI50 at 48 h [4]: 0.04 µg/mL (≈ 0.0468 µM)
- GI50 at 48 h [5]: 5.8 µg/mL (≈ 6.79 µM)
- GI50 at 48 h [6]: 0.08 µg/mL (≈ 0.0937 µM)

SMILES: O=C(O)CCN1C(=O)/C(=C/c2cc3ccccc3nc2Cl)SC1=S
- MIC [7]: 125 µg/mL (≈ 330 µM)
- inhibition of growth at 30 µg/mL (Staphylococcus aureus [8]): -22.9%
- inhibition of growth at 30 µg/mL (Bacillus subtilis [9]): 6.41%
- inhibition of growth at 10 µg/mL (Staphylococcus aureus [10]): -20.6%
- inhibition of growth at 3 µg/mL (Staphylococcus aureus [11]): -28.2%
- inhibition of growth at 10 µg/mL (Bacillus subtilis [12]): 6.32%
- inhibition of growth at 3 µg/mL (Bacillus subtilis [13]): 3%
- inhibition of growth at 30 µg/mL (Escherichia coli [14]): -59%
- inhibition of growth at 10 µg/mL (Escherichia coli [15]): -52.5%
- inhibition of growth at 3 µg/mL (Escherichia coli [16]): -47.5%
- inhibition of growth at 30 µg/mL (Pseudomonas fluorescens [17]): -6.76%
- inhibition of growth at 10 µg/mL (Pseudomonas fluorescens [18]): -0.29%
- inhibition of growth at 3 µg/mL (Pseudomonas fluorescens [19]): -48%
- MIC (Escherichia coli [20]): > 30 µg/mL
- MIC (Pseudomonas fluorescens [21]): > 30 µg/mL
- MIC (Staphylococcus aureus [22]): > 30 µg/mL
- MIC (Bacillus subtilis [23]): > 30 µg/mL
- inhibition of growth at 30 µg/mL [24]: 49.1%
- inhibition of growth at 10 µg/mL [25]: -18.9%
- inhibition of growth at 3 µg/mL [26]: -3.3%
- IC50 [27]: > 30 µg/mL
- IC90 [27]: > 30 µg/mL
- IC50 [28]: > 30 µg/mL
- IC90 [28]: > 30 µg/mL
- IC50 [29]: > 30 µg/mL
- IC90 [29]: > 30 µg/mL
- IC50 [30]: > 30 µg/mL
- IC90 [30]: > 30 µg/mL
- MIC (Candida albicans): 100 µg/mL (≈ 264 µM)
- MIC (Aspergillus flavus): 50 µg/mL (≈ 132 µM)
- MIC (Aspergillus niger): 75 µg/mL (≈ 198 µM)
- MIC [31]: 50 µg/mL (≈ 132 µM)

SMILES: CO[C@H]1/C=C/O[C@@]2(C)Oc3c(C)c(O)c4c(O)c(c(/C=N/N5CCN(C)CC5)c(O)c4c3C2=O)NC(=O)/C(C)=C\C=C\[C@H](C)[C@H](O)[C@@H](C)[C@@H](O)[C@@H](C)[C@H](OC(C)=O)[C@@H]1C [RIFAMPIN]
- IC90 [27]: 0.0151 µg/mL (≈ 0.0183 µM)
- IC50 [28]: 0.0019 µg/mL (≈ 0.00231 µM)
- IC90 [28]: 0.02 µg/mL (≈ 0.0243 µM)
- IC50 [29]: 0.0043 µg/mL (≈ 0.00523 µM)
- IC90 [29]: 0.0173 µg/mL (≈ 0.021 µM)
- IC50 [30]: 0.0021 µg/mL (≈ 0.00255 µM)
- IC90 [30]: 0.028 µg/mL (≈ 0.034 µM)
- Selectivity Index [32]: 2500
- Selectivity Index [33]: 2500
- selectivity ratio [34]: 2500
- selectivity ratio [35]: 2500
- selectivity ratio [36]: 2500
- selectivity ratio [37]: 2500
- selectivity ratio [38]: 2500
